# Assay results of several laboratories.
# ACHE: Acetylcholinesterase (ACHE, Homo sapiens, UniProt P22303)
Compound,target,test,conditions,quantity,value
CCc1ccc(N2C(=O)/C(=C3/C(=O)N(C)c4ccc(Cl)cc43)NC2=S)cc1,ACHE,"enzyme activity, inhibitor, Ellman",5 µM,inhibition,84%
C1CO1.C=O.CC(C)(C)CC(C)(C)c1ccc(O)cc1,"Mitogen-activated protein kinase 3 (MAPK3, Homo sapiens, UniProt P27361)","enzyme activity, inhibitor, ADP detection",10 µM,inhibition,45.2%
COc1cc(/C=C/C(=O)O)ccc1OCc1cn(CC(=O)Nc2ccccc2[N+](=O)[O-])nn1,ACHE,"enzyme activity, inhibitor, Ellman",40 µM,inhibition,22.1%
CN1C(=O)/C(=N\Nc2ncc(-c3cc4ccccc4oc3=O)s2)c2cc(Cl)ccc21,ACHE,"enzyme activity, inhibitor, Ellman",1 µM,inhibition,90%
COc1cc(/C=C/C(=O)O)ccc1OCc1cn(CC(=O)Nc2ccccc2C)nn1,ACHE,"enzyme activity, inhibitor, Ellman",40 µM,inhibition,30.9%
CC(C)CC(=O)OC[C@H]1O[C@@](C#N)(c2ccc3c(N)ncnn23)[C@H](O)[C@@H]1O,ACHE,"enzyme activity, inhibitor",20 µM,inhibition,3%
CCCCC(=O)Nc1ccc(-c2ccc3ncn(CCC)c(=O)c3c2)cn1,"Serine/threonine-protein kinase PknB (pknB, Mycobacterium tuberculosis, UniProt P9WI81)","binding, competition with immobilised ligand",0.5 µM,remaining binding,100%
[2H]c1c([2H])c([C@]2([2H])CCCN2C(=O)C(C)(C)Oc2ccc3cn[nH]c3c2)c([2H])c([2H])c1C([2H])([2H])[2H],"Ephrin type-A receptor 2 (EPHA2, Homo sapiens, UniProt P29317)","binding, competition with immobilised ligand",1 µM,remaining binding,99%
COc1cc(/C=C/C(=O)O)ccc1OCc1cn(CC(=O)Nc2ccc(C)cc2)nn1,ACHE,"enzyme activity, inhibitor, Ellman",40 µM,inhibition,46%
